Read-outs that look alike come from different tables or passages of the source. Ends that are not written are not given here.
Experiments:
human CMKLR1 [1] = biological target: T1, human CMKLR1 (Homo sapiens, UniProt Q99788); assay: cAMP assay, huCMKLR1/HEK293; assay type: cell-based; conditions: forskolin 10 μM, 30 min at 37°C
T1 sequence (Q99788 1-373): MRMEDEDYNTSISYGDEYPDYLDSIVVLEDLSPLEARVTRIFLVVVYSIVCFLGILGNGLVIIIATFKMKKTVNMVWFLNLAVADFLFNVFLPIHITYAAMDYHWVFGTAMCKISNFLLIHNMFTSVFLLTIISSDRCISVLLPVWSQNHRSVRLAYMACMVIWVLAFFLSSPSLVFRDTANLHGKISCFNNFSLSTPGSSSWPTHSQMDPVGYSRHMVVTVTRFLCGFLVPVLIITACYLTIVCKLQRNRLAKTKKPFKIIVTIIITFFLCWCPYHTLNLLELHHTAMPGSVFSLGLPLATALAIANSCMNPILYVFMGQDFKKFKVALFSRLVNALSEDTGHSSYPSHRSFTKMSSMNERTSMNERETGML

WT/HEK293 cells [2] = assay: cAMP assay, WT/HEK293; assay type: cell-based; conditions: 30 min at 37°C
How it was run: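 Wild-type HEK293 cells were plated at 5 × 10^5/well, cultured for 24 h and serum-starved for 4 h. Exposed for 30 min at 37°C to test compound, forskolin 10 μM, both together, or medium. Washed with cold PBS and lysed. Lysate cAMP was measured by kit and normalised to total protein (BCA); conditioned medium was also assayed. Mean ± S.E.M.; one-way ANOVA with SNK test.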

primary Leydig cells [3] = assay: Testosterone production, primary Leydig cell culture; assay type: cell-based, Sprague-Dawley rat; conditions: 24 h; for hCG-stimulated testosterone production: hCG 0.01 IU/mL, vs hCG group
How it was run: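 Leydig cells came from five male rats aged 3–4 months. Decapsulated testes were digested for 15 min at 34°C in DMEM/F12-0.1% BSA with 0.5 mg/mL collagenase IA and 0.25 mg/mL soybean trypsin inhibitor. Filtered, purified on a Percoll gradient, cultured at 34°C, 5% CO2, and purity checked by 3β-HSD staining. Treated for 24 h with test compound ± hCG 0.01 IU/mL. Medium testosterone by 125I RIA; mean ± S.E.M.; ANOVA/SNK.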

human CMKLR1 [4] = biological target: T1, human CMKLR1; assay: In vitro transwell chemotaxis assay, huCMKLR1/L1.2; assay type: cell-based; conditions: for chemotaxis: 4 h at 37°C, fluorescence 560/580 nm
antral follicles [5] = assay: Progesterone production, antral follicle culture; assay type: cell-based, Sprague-Dawley rat; conditions: hCG 0.01 IU/mL, 6 h, vs hCG group
How it was run: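 Immature female rats (21–23 days) were primed with PMSG, 30 IU i.p. per rat. Follicles over 900 μm were isolated 48 h later into ice-cold saline and preincubated at 3 per well in DMEM/F12-0.1% BSA at 37°C. Treated for 6 h with test compound, alone or with hCG 0.01 IU/mL. Medium progesterone measured by 125I RIA (sensitivity 0.02 ng/mL). Mean ± S.E.M.; one-way ANOVA with SNK test.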

human CMKLR1 [6] = biological target: T1, human CMKLR1; assay: Radioligand binding assay, huCMKLR1/HEK293
human GPR1 = biological target: T2, human GPR1 (Homo sapiens, UniProt P46091); assay: Radioligand binding assay, huGPR1/HEK293
T2 sequence (P46091 1-355): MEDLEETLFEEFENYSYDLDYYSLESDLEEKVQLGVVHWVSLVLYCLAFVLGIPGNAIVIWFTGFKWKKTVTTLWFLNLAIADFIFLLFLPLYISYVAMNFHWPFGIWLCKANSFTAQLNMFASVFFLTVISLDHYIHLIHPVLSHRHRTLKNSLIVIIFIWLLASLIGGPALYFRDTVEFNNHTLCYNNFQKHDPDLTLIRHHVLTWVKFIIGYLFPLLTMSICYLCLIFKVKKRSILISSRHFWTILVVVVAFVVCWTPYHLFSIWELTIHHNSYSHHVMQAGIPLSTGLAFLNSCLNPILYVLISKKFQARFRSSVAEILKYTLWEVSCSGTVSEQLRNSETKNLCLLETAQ
How it was run: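 Competition binding on intact huGPR1/HEK293 cells, with neuronostatin as the negative-control peptide. After incubation, cells were pelleted at 1000 × g for 10 min, washed three times, and counted in a γ-spectrophotometer.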

human CMKLR1 [7] = biological target: T1, human CMKLR1; assay: Receptor internalization assay, huCMKLR1/HEK293; assay type: cell-based; conditions: 100 nM, 30 min at 37°C, confocal, four independent experiments
CCRL2 = conditions: cited from earlier work
human granulose cell = conditions: human granulosa cells; cited from earlier work
GPR1 = conditions: cited from earlier work
CMKLR1 [8] = conditions: cited from earlier work
WT/HEK293 cells [9] = assay: C-FOS gene expression; assay type: cell-based; conditions: 30 nM, 30 min at 37°C, data not shown
WT/L1.2 cells = assay: In vitro transwell chemotaxis assay, WT/L1.2; assay type: cell-based; conditions: 0.3, 1, 10, 100 nM, 4 h at 37°C
How it was run: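 Wild-type L1.2 cells were pretreated overnight with sodium butyrate. […] After 4 h migration at 37°C, cells in the lower chamber were stained with CellTiter Blue and read by fluorescence at 560/580 nm. Run in parallel with the CMKLR1-transfected line.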

WT/HEK293 cells [10] = assay: Internalization assay, wild-type HEK293; assay type: cell-based; conditions: 100 nM, 30 min at 37°C, confocal
How it was run: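 Cells were grown on 0.1% gelatin-coated coverslips and serum-starved for 4 h at 50–60% confluence. […] Fixed in 4% paraformaldehyde and permeabilised with 0.1% Triton X-100. Stained overnight at 4°C with rat anti-human CMKLR1 mAb, then Alexa-488 anti-rat for 2 h, with DAPI. Examined by confocal microscopy; four independent experiments.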

WT/HEK293 cells [11] = assay: Immunocytochemistry of C-FOS, WT/HEK293; assay type: cell-based; conditions: 100 nM, 30 min at 37°C
How it was run: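 Coverslips coated with 0.1% gelatin. […] Fixed in 4% paraformaldehyde for 30 min and permeabilised with 0.1% Triton X-100 for 10 min. Stained with rabbit anti-C-FOS overnight at 4°C, then Alexa-488 anti-rabbit for 1 h, with DAPI nuclear stain. Imaged by confocal microscopy.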

antral follicles [12] = assay: Steroidogenic enzyme gene expression, antral follicles; assay type: cell-based, Sprague-Dawley rat; conditions: large antral follicles, beta-actin reference, 6 h
primary Leydig cells [13] = assay: Steroidogenic enzyme gene expression, primary Leydig cells; assay type: cell-based, Sprague-Dawley rat; conditions: beta-actin reference, 24 h
How it was run: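 Leydig cells from testes of five Sprague-Dawley males (3–4 months): collagenase IA digestion, 15 min at 34°C; 70 μm filtration; Percoll gradient (1.030–1.096 g/mL); culture at 34°C, 5% CO2; purity by 3β-HSD staining.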

CMKLR1 [14] = conditions: cited from earlier work; remark: listed apart in the source

For `C=C[C@@]1(C)CC(=O)[C@]2(O)[C@@]3(C)[C@@H](O)CCC(C)(C)[C@@H]3[C@H](O)[C@H](OC(C)=O)[C@@]2(C)O1` [forskolin, reference compound], the “increase in cAMP production” value (human CMKLR1 [1]) was “more than 50 fold” and the “increase in cAMP production” value (WT/HEK293 cells [2]; forskolin 10 μM) was “more than 50 fold”.

In the case of AGEDPHSFYFPGQFA [huC-15], the hCG-stimulated testosterone production (primary Leydig cells [3]; 100 nM) is reported as “no such kind of suppression”, the chemotaxis (human CMKLR1 [4]; 1 nM) is reported as “no chemotactic actions” and the chemotaxis (human CMKLR1 [4]; 10 nM) is reported as “no chemotactic actions”.

For “C-20: 20 amino acid chemerin-derived peptide; used without species prefix for huC-20 or mC-20 (VQRAGEDPHSFYFPGQFAFS)”, the hCG-stimulated testosterone production (primary Leydig cells [3]; 1 nM) was “not effective”, the hCG-stimulated testosterone production (primary Leydig cells [3]; 10 nM) was “not effective” and the hCG-stimulated progesterone production (antral follicles [5]; 1 nM) was “not effective”. The hCG-stimulated progesterone production (antral follicles [5]; 10 nM) was “not effective” and the “lowest effective dose for chemotaxis” value (human CMKLR1 [4]; of 0.3, 1, 10, 100 nM tested) was 1 nM.

IAQAGEDPHGYFLPGQFAFS [mC-20] showed an IC50 (human CMKLR1 [6]) of 2.5 nM and an IC50 (human GPR1) of 5 nM.

For LRQFLQKSLAAAT [NTS], the CMKLR1 internalization (human CMKLR1 [7]) was “negative control”, the chemotaxis (human CMKLR1 [4]; 1 nM) was “no chemotactic actions” and the chemotaxis (human CMKLR1 [4]; 10 nM) was “no chemotactic actions”.

In the case of VQRAGEDPHSFYFPGQFAFS [huC-20], the IC50 (human CMKLR1 [6]) is reported as 1.6 nM and the IC50 (human GPR1) is reported as 3.5 nM.

For “chemerin: The active protein of 137 amino acids in human was named chemerin”, the internalization and chemotaxis (CCRL2) is given as “stimulates neither internalization nor chemotaxis”, the “IGF-1-induced progesterone and estradiol secretion” value (human granulose cell) is given as “inhibited” and the receptor internalization (GPR1) is given as “stimulates receptor internalization”. The leukocyte chemotaxis (CMKLR1 [8]) was “promotes leukocyte chemotaxis” and the receptor internalization (CMKLR1 [8]) was “triggers receptor internalization”.

With “huChemerin: Human recombinant chemerin purchased from R&D Systems” the C-FOS gene expression (WT/HEK293 cells [9]) was “No such stimulation”, the chemotactic response (WT/L1.2 cells) was “no chemotactic response” and the internalization (WT/HEK293 cells [10]) was “No internalization observed”. The IC50 (human GPR1; read-out: IC50 (displacement of iodochemerin), huGPR1/HEK293 cells, about 1,000,000 per tube, 2 nM iodochemerin, 16 h at 23°C) was 0.5 nM, the C-FOS protein expression (WT/HEK293 cells [11]) was “No such stimulation” and the “forskolin-stimulated cAMP production” value (WT/HEK293 cells [2]; 10 nM peptide/protein + 10 μM forskolin cotreatment) was “no effect”.

B1: mChemerin: mouse recombinant chemerin purchased from R&D Systems (protein, UniProt Q9DD06 21-156, looked up)
Retinoic acid receptor …: EPELSETQRRSLQVALEEFHKHPPVQLAFQEIGVDRAEEVLFSAGTFVRLEFKLQQTNCPKKDWKKPECTIKPNGRRRKCLACIKMDPKGKILGRIVHCPILKQGPQDPQELQCIKIAQAGEDPHGYFLPGQFAFS
In the case of B1, the hCG-stimulated testosterone production (primary Leydig cells [3]; 1 nM) is reported as “suppressed”, the hCG-stimulated testosterone production (primary Leydig cells [3]; 10 nM) is reported as “suppressed” and the hCG-stimulated testosterone production (primary Leydig cells [3]; 100 nM) is reported as “suppressed”. For the same molecule, the basal testosterone production (primary Leydig cells [3]; no hCG, 1, 10, 100 nM) was “No effect was observed”, the hCG-stimulated progesterone production (antral follicles [5]; 10 nM) was “effective” and the hCG-stimulated progesterone production (antral follicles [5]; 100 nM) was “effective”. The 17β-HSD gene expression (antral follicles [12]) was “not affected”, the StAR gene expression (antral follicles [12]) was “not affected” and the p450scc gene expression (antral follicles [12]) was “not affected”. The 3β-HSD gene expression (antral follicles [12]; with hCG) was “suppression of 3β-HSD gene expression”, the 17β-HSD gene expression (primary Leydig cells [13]) was “not affected” and the StAR gene expression (primary Leydig cells [13]) was “not affected”. The p450scc gene expression (primary Leydig cells [13]) was “not affected” and the 3β-HSD gene expression (primary Leydig cells [13]; with hCG) was “suppression of 3β-HSD gene expression”.

B2: prochemerin: secreted as an inactive precursor, which is 143 amino acids long in human (protein, UniProt Q99969 21-163, looked up)
pro-form: ELTEAQRRGLQVALEEFHKHPPVQWAFQETSVESAVDTPFPAGIFVRLEFKLQQTSCRKRDWKKPECKVRPNGRKRKCLACIKLGSEDKVLGRLVHCPIETQVLREAEEHQETQCLRVQRAGEDPHSFYFPGQFAFSKALPRS
modifications: pro-form
For B2, the “affinity for CMKLR1” value (CMKLR1 [14]) is listed as “very low affinity”.

Source: PMC4092037 (American journal of reproductive immunology (New York, N.Y. …, 2013)
